Reference: ChEMBL document CHEMBL4422684, “Identification of novel lysine demethylase 5-selective inhibitors by inhibitor-based fragment merging strategy” (Bioorg Med Chem, 2019)
Activity calls are given as the source filed them. No cut-off for these calls is given here.

Columns and labels:
[1] = target: T1, Lysine-specific demethylase 5A (Homo sapiens, UniProt P29375); assay: Inhibition of KDM5A in human A549 cells assessed as increase in H3K4me3 levels after 48 hrs by Western blot analysis; type: cell-based
How it was run: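 A549 cells (5 × 10^5 per 2 mL well, RPMI1640 with 10% heat-inactivated FBS) exposed 48 h to compounds at 1, 5 or 25 µM. SDS lysates normalised by BCA, separated on 5-20% SDS-PAGE, blotted to PVDF, blocked in 5% milk/TBS-T, probed for H3K4me3, H3K9me3, H3K27me3 and total H3, detected by HRP chemiluminescence.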

[2] = target: Lysine-specific demethylase 5B (Homo sapiens, UniProt Q9UGL1); assay: Inhibition of human N-terminal FLAG/His-tagged KDM5B (2 to 751 residues) expressed in baculovirus infected Sf9 insect cells using H3(1-21)K4(Me3)-GGK(Biotin)/2-OG as substrate measured after 1 hr by Alphalisa assay
How it was run: (§1)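 AlphaLISA demethylase assay in 50 mM HEPES pH 7.5, 0.1% BSA, 0.01% Tween 20 with DMSO. Enzyme and inhibitor combined, then peptide plus 2-OG (50 µM), Fe(II) (5 µM) and ascorbate (100 µM) in the added mix; 1 h at room temperature with shaking.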

[3] = tested on: MDA-MB-231; assay: Growth inhibition of human MDA-MB-231 cells at 50 uM after 72 hrs by Alamar blue staining based fluorescence assay; type: functional, cell-based
How it was run: (§2)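 A549 or MDA-MB-231 cells seeded at 2 × 10^3 per well, left 24 h at 37 °C, then given compounds in medium for 72 h at 37 °C, 5% CO2. AlamarBlue added for a further 3 h at 37 °C; fluorescence read at ex 540/em 590 nm and % growth calculated from it. A549 in RPMI1640/10% FBS; MDA-MB-231 in L-15 with 2 mM glutamine/10% FBS.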

[4] = target: T2, Lysine-specific demethylase 4A (Homo sapiens) (UniProt O75164); assay: Inhibition of human N-terminal His-tagged KDM4A (1 to 350 residues) expressed in Escherichia coli at 50 uM using H3(21-44)-K36(Me3)-GK(Biotin)/2-OG as substrate measured after 1 hr by Alphalisa assay relative to control; how it was run: as §1
T2 sequence (whole entry): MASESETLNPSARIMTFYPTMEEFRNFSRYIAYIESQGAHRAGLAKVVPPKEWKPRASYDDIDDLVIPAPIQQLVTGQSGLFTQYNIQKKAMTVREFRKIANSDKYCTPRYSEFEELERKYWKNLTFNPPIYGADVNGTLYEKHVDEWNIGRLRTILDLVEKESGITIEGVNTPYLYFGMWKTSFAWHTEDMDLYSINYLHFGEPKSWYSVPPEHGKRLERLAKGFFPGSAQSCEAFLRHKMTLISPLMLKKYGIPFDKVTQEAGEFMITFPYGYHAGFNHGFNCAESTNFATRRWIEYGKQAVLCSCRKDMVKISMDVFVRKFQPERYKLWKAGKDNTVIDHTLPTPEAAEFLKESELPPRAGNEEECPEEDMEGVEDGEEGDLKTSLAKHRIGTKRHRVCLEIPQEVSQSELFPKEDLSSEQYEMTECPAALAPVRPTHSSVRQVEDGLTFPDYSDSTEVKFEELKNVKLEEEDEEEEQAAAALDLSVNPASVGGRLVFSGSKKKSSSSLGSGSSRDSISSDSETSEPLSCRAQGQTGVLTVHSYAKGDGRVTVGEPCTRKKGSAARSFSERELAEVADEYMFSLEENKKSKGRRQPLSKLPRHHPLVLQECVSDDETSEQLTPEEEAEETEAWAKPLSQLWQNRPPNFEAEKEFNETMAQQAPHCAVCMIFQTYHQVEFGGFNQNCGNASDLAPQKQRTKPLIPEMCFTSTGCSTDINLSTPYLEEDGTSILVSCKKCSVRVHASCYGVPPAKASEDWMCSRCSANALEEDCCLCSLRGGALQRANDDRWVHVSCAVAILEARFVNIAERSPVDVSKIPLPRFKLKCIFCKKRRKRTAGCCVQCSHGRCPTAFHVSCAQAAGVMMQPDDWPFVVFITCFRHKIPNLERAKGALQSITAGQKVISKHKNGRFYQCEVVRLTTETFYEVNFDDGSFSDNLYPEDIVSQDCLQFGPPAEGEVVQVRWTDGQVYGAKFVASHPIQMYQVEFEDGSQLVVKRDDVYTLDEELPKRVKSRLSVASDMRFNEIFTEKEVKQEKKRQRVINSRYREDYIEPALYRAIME

[5] = tested on: A549; assay: Growth inhibition of human A549 cells after 72 hrs by Alamar blue staining based fluorescence assay; type: functional; conditions: A549, 72 h; how it was run: as §2
[6] = target: Lysine-specific demethylase 6B (Homo sapiens, UniProt O15054); assay: Inhibition of human C-terminal FLAG-tagged KDM6B (1043 to end residues) expressed in baculovirus infected Sf9 insect cells at 50 uM using H3(21-44)-K27(Me3)-GK(Biotin)/2-OG as substrate measured after 1 hr by Alphalisa assay relative to control; how it was run: as §1
[7] = target: T1, Lysine-specific demethylase 5A; assay: Inhibition of human C-terminal FLAG-tagged KDM5A (1 to 1090 residues) expressed in baculovirus infected Sf9 insect cells using H3(1-21)K4(Me3)-GGK(Biotin)/2-OG as substrate measured after 1 hr by Alphalisa assay; how it was run: as §1

Chain of Lysine-specific demethylase 6B (O15054 whole entry, the tested form may be a part): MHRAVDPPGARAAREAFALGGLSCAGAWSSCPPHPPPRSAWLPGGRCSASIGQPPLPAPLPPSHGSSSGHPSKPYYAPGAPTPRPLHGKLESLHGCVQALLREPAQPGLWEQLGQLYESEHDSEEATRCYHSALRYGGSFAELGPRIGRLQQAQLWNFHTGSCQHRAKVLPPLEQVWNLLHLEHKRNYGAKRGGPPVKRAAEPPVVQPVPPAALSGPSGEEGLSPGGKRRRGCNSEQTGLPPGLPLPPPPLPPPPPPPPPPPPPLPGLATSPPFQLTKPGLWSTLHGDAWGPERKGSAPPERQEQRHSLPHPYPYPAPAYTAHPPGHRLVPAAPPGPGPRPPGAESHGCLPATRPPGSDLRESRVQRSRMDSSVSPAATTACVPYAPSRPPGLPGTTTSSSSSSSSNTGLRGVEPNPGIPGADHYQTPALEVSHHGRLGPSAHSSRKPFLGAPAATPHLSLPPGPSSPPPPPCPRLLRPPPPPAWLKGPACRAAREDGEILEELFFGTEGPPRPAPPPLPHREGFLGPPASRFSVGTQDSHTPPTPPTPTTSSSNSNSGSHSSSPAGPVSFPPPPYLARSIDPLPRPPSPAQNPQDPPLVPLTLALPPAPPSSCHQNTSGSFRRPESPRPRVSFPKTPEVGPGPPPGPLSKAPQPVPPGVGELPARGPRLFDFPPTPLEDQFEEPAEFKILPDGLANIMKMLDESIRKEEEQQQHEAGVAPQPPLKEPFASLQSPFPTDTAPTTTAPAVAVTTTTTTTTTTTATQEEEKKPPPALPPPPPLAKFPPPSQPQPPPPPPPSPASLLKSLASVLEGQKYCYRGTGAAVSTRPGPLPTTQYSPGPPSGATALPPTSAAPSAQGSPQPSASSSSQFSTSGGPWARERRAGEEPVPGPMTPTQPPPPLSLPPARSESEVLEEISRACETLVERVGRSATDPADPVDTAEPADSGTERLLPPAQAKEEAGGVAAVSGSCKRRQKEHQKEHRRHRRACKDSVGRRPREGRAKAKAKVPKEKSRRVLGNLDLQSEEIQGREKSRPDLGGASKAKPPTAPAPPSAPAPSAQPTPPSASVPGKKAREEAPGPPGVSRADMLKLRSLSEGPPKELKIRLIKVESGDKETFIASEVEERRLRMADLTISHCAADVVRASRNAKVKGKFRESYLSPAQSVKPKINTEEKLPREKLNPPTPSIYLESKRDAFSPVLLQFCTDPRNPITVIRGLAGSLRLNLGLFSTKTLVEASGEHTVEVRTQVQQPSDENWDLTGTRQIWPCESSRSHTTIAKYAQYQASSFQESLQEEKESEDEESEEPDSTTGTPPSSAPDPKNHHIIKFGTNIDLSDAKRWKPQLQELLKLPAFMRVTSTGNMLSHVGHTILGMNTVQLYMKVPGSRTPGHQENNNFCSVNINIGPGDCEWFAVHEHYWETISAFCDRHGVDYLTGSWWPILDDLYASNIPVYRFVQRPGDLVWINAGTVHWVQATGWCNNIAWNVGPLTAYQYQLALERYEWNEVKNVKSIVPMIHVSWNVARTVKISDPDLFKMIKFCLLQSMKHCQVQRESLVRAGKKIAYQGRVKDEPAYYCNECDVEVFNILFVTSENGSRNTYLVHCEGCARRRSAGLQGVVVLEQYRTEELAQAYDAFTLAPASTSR
Chain of Lysine-specific demethylase 5B (Q9UGL1 whole entry, the tested form may be a part): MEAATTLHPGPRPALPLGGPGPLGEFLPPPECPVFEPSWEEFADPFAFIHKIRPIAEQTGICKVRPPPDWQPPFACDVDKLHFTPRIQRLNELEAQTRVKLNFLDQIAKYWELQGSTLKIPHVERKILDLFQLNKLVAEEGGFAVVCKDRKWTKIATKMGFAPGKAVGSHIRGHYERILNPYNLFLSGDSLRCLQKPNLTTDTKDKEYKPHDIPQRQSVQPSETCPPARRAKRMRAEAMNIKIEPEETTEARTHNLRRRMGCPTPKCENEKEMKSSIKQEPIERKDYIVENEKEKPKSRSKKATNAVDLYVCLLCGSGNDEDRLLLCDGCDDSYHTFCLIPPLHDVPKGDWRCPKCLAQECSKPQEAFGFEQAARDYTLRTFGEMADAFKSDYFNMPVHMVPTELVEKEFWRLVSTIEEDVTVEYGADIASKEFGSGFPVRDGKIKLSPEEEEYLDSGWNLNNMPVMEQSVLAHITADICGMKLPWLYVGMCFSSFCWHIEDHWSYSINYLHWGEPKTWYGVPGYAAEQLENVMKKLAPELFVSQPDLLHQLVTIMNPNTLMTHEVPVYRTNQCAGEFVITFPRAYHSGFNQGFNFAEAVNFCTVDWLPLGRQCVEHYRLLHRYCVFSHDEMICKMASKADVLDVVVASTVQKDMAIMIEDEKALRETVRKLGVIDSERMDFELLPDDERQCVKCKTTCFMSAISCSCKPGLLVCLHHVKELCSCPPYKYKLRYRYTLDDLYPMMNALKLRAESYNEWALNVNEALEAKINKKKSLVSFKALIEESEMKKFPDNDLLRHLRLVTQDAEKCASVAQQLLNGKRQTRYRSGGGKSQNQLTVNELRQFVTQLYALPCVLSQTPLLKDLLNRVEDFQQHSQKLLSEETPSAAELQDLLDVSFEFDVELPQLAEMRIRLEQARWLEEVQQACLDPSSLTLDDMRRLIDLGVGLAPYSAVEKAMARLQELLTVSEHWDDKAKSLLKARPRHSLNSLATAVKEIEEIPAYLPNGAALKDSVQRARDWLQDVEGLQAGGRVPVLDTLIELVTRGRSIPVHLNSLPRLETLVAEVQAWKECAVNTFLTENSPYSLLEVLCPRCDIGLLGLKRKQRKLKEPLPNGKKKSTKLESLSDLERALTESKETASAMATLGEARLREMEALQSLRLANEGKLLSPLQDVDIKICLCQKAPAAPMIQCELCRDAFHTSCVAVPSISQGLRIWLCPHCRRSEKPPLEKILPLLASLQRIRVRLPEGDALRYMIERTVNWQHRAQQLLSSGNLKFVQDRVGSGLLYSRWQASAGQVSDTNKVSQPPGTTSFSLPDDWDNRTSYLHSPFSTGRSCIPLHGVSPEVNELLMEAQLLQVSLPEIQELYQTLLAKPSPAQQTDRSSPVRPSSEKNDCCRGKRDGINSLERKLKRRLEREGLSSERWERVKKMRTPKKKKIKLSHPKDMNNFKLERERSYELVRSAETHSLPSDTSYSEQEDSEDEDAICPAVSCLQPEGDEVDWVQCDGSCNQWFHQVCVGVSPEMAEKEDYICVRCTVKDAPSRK
T1 sequence (P29375 whole entry): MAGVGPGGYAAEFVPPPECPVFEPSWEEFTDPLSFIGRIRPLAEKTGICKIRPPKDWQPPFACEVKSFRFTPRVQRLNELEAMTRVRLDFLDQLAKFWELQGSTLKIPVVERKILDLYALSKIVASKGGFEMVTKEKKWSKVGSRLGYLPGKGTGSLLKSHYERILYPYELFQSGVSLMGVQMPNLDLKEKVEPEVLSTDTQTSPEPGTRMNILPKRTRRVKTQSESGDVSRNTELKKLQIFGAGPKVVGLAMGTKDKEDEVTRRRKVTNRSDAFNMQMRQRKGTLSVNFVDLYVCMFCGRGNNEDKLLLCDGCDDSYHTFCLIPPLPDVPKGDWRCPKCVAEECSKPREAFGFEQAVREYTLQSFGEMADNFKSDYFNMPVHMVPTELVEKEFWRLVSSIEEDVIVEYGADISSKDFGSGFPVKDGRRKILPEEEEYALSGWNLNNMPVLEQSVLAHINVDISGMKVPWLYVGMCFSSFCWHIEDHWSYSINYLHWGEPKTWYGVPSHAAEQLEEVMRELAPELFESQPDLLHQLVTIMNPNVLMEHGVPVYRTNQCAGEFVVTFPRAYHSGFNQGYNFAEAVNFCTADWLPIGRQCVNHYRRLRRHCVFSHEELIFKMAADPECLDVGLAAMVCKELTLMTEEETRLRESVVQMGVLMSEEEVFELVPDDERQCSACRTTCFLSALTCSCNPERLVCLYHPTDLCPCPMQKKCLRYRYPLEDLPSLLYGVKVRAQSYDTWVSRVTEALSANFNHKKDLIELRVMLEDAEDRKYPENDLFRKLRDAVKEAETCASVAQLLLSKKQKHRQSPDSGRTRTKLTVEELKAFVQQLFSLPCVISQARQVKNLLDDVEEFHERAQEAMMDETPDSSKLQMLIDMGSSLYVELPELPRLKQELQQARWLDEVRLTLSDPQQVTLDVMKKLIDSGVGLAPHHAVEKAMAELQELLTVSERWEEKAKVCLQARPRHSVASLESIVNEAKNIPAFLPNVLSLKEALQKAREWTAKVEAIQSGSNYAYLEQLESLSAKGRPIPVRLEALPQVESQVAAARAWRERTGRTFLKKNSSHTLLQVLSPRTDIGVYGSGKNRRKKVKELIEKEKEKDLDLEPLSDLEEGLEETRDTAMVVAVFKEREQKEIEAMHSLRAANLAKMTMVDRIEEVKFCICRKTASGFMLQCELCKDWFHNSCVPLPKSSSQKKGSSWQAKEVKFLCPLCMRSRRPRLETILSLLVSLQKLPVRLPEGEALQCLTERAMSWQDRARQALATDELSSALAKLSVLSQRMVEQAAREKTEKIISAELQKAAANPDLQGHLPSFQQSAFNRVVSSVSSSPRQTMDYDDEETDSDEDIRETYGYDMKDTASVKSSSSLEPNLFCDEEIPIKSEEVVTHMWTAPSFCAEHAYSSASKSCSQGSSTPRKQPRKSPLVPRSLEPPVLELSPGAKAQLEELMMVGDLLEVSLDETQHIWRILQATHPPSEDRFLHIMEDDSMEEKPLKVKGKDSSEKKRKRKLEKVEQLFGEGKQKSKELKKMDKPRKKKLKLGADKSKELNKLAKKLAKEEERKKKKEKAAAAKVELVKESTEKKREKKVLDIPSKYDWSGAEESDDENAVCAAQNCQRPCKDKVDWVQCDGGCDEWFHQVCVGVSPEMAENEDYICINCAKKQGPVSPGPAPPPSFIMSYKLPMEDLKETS

inhibition [1]	IC50 [2] [nM]	inhibition [4] [%]	GI50 [5] [nM]	inhibition [6] [%]	IC50 [7] [nM]	SMILES	growth inhibition (GI) [3]
Dose-dependent effect	337	61.1	> 50000			CC(C)c1c(-c2ccccc2)[nH]c2c(C#N)cnn2c1=O	Active
	9240	25.4		17.8	2700	CCCCCN(C)CCCCC(=O)N(O)CCC(=O)O	
Dose-dependent effect	51.1	32.5	40000	29.1	22.7	CCCCCCN(C)Cc1ccc(-c2[nH]c3c(C#N)cnn3c(=O)c2C(C)C)cc1	Active
Dose-dependent effect	1.34	71	29600	22.7	4.37	CCCCCCN(C)CCc1ccc(-c2[nH]c3c(C#N)cnn3c(=O)c2C(C)C)cc1	Active
